Measurements collected from several papers.
Each line is one published result; the experiments were not run side by side. ≈ marks a conversion by molar mass, not a printed value.

Structure (SMILES)	tested on	assay	test system	setting	quantity	value
O=c1[nH]ncc(NN=Cc2cn(-c3ccccc3)nc2-c2cc3ccccc3oc2=O)c1Cl	CCRF-CEM	cell growth or viability		48 h	CC50	36.2 µM
C=CCNc1c2c([nH]c(=O)c1C(=O)OCC)CCC2	Human immunodeficiency virus 1	viral replication, inhibitor	IIIB	72 h	EC50	> 100 µM
Cc1nc(Nc2ncc(C(=O)Nc3c(C)cccc3Cl)s2)cc(N2CC[C@H](O)C2)n1	CCRF-CEM	cell growth or viability, ATP luminescence		72 h	IC50	> 10 µM
CC(C)(C#Cc1ccc(-c2ccc(Cl)c3c(NS(C)(=O)=O)nn(CC(F)(F)F)c23)c([C@H](CC2CCCC2)NC(=O)Cn2nc(C(F)(F)F)c3c2C(F)(F)[C@@H]2C[C@H]32)n1)S(C)(=O)=O	Human immunodeficiency virus 1	viral replication, inhibitor			EC50	7.3e-05 µM
CC(=O)ON=C1C=CC(=C(C#N)c2ccccc2)C=C1	HDF-1	cell growth or viability, MTT		72 h	IC50	24 µg/mL
O=C(N[C@@H](CSCc1ccccc1)C(=O)NO)c1ccccc1	HCC4006	cell growth or viability, MTT		48 h	IC50	68.2 µM
CC(C)(C#Cc1ccc(-c2ccc(Cl)c3c(NS(C)(=O)=O)nn(CC(F)(F)F)c23)c([C@H](CC2CCCCC2)NC(=O)Cn2nc(C(F)(F)F)c3c2C(F)(F)[C@H]2C[C@@H]32)n1)S(C)(=O)=O	Human immunodeficiency virus 1	viral replication, inhibitor			EC50	0.0007 µM
CCOC(=O)c1c(NCCC(C)C)c2c([nH]c1=O)CCC2	Human immunodeficiency virus 1	viral replication, inhibitor	IIIB	72 h	EC50	9.09 µM
CC(C)(C#Cc1ccc(-c2ccc(Cl)c3c(NS(C)(=O)=O)nn(CC(F)(F)F)c23)c([C@H](CC2CC2)NC(=O)Cn2nc(C(F)(F)F)c3c2C(F)(F)[C@@H]2C[C@H]32)n1)S(C)(=O)=O	Human immunodeficiency virus 1	viral replication, inhibitor			EC50	0.0009 µM
CCOC(=O)c1c(NCCCN)c2c([nH]c1=O)CCC2	Human immunodeficiency virus 1	viral replication, inhibitor	IIIB	72 h	EC50	> 100 µM
Cc1ccc(-c2nn(-c3ccccc3)cc2C=Nc2c(N)nc(S)nc2O)cc1	CCRF-CEM	cell growth or viability		48 h	CC50	< 20 µM
CCOC(=O)c1c(N(CC)CC)c2c([nH]c1=O)CCC2	Human immunodeficiency virus 1	viral replication, inhibitor	IIIB	72 h	EC50	79.3 µM
NNC(=O)c1ccncc1	Mycobacterium marinum	microbial growth			MIC90	40 µM (≈ 5.49 µg/mL)
